Measured values published in ChEMBL document CHEMBL1143246, “Design and synthesis of bicyclic pyrimidinones as potent and orally bioavailable HIV-1 integrase inhibitors” (J Med Chem, 2008).

Key:
[1] = test system: Human immunodeficiency virus 1; test: Antiviral activity against HIV1 in human MT4 cell assessed as inhibition of virus spread in presence of 10% fetal bovine serum; assay type: functional; conditions: Human immunodeficiency virus 1, MT4; read-out: CIC95
Method in brief: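 Spread of HIV-1 infection in MT-4 human T-lymphoid cell culture with 10% fetal bovine serum; CIC95 is the concentration inhibiting spread by ≥95%; mean of at least three independent experiments.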

[2] = Plasma clearance in rat at 3 mg/kg, po or 3 mg/kg, iv; assay type: ADME, organism-based
Method in brief: (§1)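 In vivo PK: iv dosing in DMSO/PEG400/H₂O mixtures, oral dosing as methylcellulose suspension. Half-life was taken after iv dosing; AUC and Cmax after po dosing.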

[3] = test system: Liver microsomes; test: Metabolic stability in rat liver microsomes in presence of UDPGA; assay type: ADME, Microsome
[4] = test system: Liver microsomes; test: Metabolic stability in rat liver microsomes in presence of NADPH; assay type: ADME, Microsome
Method in brief: (§2)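 Liver microsomes (1 mg/mL) with test compound at 2 µM, incubated with UDPGA or NADPH; degradation measured by LC/MS/MS after 1 h.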

[5] = test system: Liver; test: Metabolic stability in dog liver microsomes in presence of NADPH; assay type: ADME, Canis lupus familiaris, Microsome; method in brief: as §2
[6] = Oral bioavailability in rat at 3 mg/kg; assay type: ADME, organism-based; conditions: in vivo; method in brief: as §1
[7] = test system: Liver microsomes; test: Metabolic stability in human liver microsomes in presence of UDPGA; assay type: ADME, Microsome; method in brief: as §2
[8] = test system: Liver; test: Metabolic stability in dog liver microsomes in presence of UDPGA; assay type: ADME, Canis lupus familiaris, Microsome
[9] = Protein binding in dog plasma; assay type: ADME, cell-free, Canis lupus familiaris; conditions: read-out: PPB (converted)
Method in brief: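 Plasma protein binding measured by ultrafiltration after incubation at 37 °C for 1 h.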

[10] = Inhibition of recombinant HIV1 integrase strand transfer activity
[11] = Protein binding in rat plasma; assay type: ADME, cell-free; conditions: read-out: PPB (converted)
Method in brief: (§3)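 Plasma protein binding was measured by ultrafiltration after a 1 h incubation of compound in plasma at 37 °C.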

[12] = test system: Liver microsomes; test: Metabolic stability in human liver microsomes in presence of NADPH; assay type: ADME, Microsome; method in brief: as §2
[13] = test system: Human immunodeficiency virus 1; test: Antiviral activity against HIV1 in human MT4 cell assessed as inhibition of virus spread in presence of 50% normal human serum; assay type: functional; conditions: Human immunodeficiency virus 1, MT4; read-out: CIC95
Method in brief: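 Spread of HIV-1 infection in MT-4 human T-lymphoid cell culture with 50% normal human serum; CIC95 is the concentration inhibiting spread by ≥95%; mean of at least three independent experiments.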

[14] = organism: Homo sapiens; test: Protein binding in human plasma; conditions: read-out: PPB (converted)
[15] = molecular target: T1, Cytochrome P450 1A2 (Homo sapiens, UniProt P05177); test: Inhibition of CYP1A2; assay type: ADME
T1 sequence (P05177 whole entry): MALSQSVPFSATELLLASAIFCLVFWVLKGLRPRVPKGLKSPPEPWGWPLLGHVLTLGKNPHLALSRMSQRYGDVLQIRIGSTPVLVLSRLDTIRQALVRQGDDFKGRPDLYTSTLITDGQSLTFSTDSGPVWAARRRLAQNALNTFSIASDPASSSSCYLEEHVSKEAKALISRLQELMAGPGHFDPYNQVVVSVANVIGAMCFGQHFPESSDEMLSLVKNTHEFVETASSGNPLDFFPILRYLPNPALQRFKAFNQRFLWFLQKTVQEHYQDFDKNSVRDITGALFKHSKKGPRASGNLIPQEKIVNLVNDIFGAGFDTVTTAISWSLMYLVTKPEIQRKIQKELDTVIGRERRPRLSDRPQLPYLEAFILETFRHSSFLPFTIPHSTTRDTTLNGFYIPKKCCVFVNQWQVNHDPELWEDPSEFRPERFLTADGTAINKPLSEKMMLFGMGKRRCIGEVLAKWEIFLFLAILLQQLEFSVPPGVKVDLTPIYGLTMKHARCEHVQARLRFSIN

[16] = Oral bioavailability in rhesus monkey at 6.5 mg/kg; assay type: ADME, organism-based, Macaca mulatta; conditions: in vivo
Method in brief: (§4)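 Rhesus dosed 1 mg/kg iv in DMSO and 6.5 mg/kg po in 0.5% methylcellulose; plasma clearance and oral bioavailability.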

[17] = molecular target: Cytochrome P450 3A4 (Homo sapiens, UniProt P08684); test: Inhibition of CYP3A4; assay type: ADME
[18] = Inhibition of HIV-RNase-H; set-up: species or system Human immunodeficiency virus
[19] = Metabolic stability in rhesus monkey liver microsomes in presence of UDPGA; assay type: ADME, Macaca mulatta, Microsome
Method in brief: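 Single-point measurement: compound 2 µM, microsomes 0.3 mg/mL, with UDPGA; degradation quantified by LC/MS/MS after 1 h of incubation.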

[20] = molecular target: Cytochrome P450 2D6 (Homo sapiens, UniProt P10635); test: Inhibition of CYP2D6; assay type: ADME
[21] = molecular target: Cytochrome P450 2C9 (Homo sapiens, UniProt P11712); test: Inhibition of CYP2C9; assay type: ADME
[22] = molecular target: T2, DNA polymerase alpha catalytic subunit (Homo sapiens, UniProt P09884); test: Inhibition of human DNA polymerase alpha
T2 sequence (P09884 whole entry): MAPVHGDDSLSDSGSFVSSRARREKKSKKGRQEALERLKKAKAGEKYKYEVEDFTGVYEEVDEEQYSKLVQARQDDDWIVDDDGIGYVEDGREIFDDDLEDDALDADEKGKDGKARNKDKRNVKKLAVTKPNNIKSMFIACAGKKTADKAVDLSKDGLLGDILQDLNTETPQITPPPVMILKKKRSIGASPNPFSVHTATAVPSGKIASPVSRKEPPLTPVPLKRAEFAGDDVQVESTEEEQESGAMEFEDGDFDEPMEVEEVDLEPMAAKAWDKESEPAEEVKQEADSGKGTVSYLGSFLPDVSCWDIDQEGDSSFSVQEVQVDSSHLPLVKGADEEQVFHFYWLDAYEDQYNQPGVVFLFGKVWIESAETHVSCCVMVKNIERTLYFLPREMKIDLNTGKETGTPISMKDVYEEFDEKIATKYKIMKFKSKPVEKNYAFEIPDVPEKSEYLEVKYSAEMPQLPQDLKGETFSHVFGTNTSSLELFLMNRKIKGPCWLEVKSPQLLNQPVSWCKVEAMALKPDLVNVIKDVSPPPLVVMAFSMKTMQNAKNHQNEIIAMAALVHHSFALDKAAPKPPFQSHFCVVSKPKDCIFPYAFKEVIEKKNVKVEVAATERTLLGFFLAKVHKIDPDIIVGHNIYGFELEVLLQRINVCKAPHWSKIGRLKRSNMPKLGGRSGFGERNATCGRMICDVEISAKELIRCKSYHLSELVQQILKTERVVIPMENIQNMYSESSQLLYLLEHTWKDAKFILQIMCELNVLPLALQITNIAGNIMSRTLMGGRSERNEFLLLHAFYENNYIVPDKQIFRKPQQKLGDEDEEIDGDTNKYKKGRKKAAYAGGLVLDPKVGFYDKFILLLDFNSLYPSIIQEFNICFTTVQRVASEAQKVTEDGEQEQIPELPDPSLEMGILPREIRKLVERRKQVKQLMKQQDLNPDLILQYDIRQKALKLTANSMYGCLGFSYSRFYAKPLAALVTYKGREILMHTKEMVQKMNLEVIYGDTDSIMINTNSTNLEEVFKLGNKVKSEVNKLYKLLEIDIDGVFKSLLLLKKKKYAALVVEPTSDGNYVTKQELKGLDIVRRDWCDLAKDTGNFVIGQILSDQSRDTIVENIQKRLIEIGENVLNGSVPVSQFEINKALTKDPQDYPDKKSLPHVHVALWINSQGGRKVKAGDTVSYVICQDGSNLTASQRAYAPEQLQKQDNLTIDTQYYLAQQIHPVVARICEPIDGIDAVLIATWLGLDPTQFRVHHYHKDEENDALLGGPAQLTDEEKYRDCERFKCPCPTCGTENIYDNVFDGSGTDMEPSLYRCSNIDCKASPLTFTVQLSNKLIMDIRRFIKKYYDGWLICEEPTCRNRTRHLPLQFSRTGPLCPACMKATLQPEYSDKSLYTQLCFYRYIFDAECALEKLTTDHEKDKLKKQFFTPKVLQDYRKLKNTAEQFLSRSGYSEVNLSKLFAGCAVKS

[23] = Inhibition of HCV polymerase; set-up: species or system Hepacivirus hominis
[24] = molecular target: DNA polymerase beta (Homo sapiens, UniProt P06746); test: Inhibition of human DNA polymerase beta
[25] = molecular target: Voltage-gated inwardly rectifying potassium channel KCNH2 (Homo sapiens, UniProt Q12809); test: Inhibition of human ERG
[26] = molecular target: Cytochrome P450 2C19 (Homo sapiens, UniProt P33261); test: Inhibition of CYP2C19; assay type: ADME
[27] = Plasma clearance in dog at 1 mg/kg, iv or 2 mg/kg, po; assay type: ADME, organism-based, Canis lupus familiaris; method in brief: as §1
[28] = Oral bioavailability in dog at 2 mg/kg; assay type: ADME, organism-based, Canis lupus familiaris; conditions: in vivo; method in brief: as §1
[29] = Inhibition of human DNA polymerase gamma
[30] = Protein binding in rhesus monkey plasma; assay type: ADME, cell-free, Macaca mulatta; conditions: read-out: PPB (converted); method in brief: as §3
[31] = Plasma clearance in rhesus monkey at 1 mg/kg, iv or 6.5 mg/kg, po; assay type: ADME, organism-based, Macaca mulatta; method in brief: as §4
[32] = Volume of distribution at steady state in rat at 3 mg/kg, iv or 3 mg/kg, po; assay type: ADME, organism-based; conditions: in vivo, read-out: Vdss
[33] = Plasma clearance in dog at 1 mg/kg, iv or 4 mg/kg, po; assay type: ADME, organism-based, Canis lupus familiaris; method in brief: as §1
[34] = Half life in rat at 3 mg/kg, iv; assay type: ADME, organism-based; set-up: dose 3 mg/kg, route intravenous; conditions: in vivo; method in brief: as §1
[35] = Oral bioavailability in dog at 4 mg/kg; assay type: ADME, organism-based, Canis lupus familiaris; conditions: in vivo; method in brief: as §1
[36] = Cmax in rat at 10 mg/kg, po; assay type: ADME, organism-based; set-up: dose 10 mg/kg, route oral; conditions: in vivo; method in brief: as §1
[37] = Cmax in rat at 3 mg/kg, po; assay type: ADME, organism-based; set-up: dose 3 mg/kg, route oral; conditions: in vivo; method in brief: as §1
[38] = Half life in dog at 1 mg/kg, iv; assay type: ADME, organism-based, Canis lupus familiaris; set-up: dose 1 mg/kg, route intravenous; conditions: in vivo; method in brief: as §1
[39] = AUC in rat at 3 mg/kg, po; assay type: ADME, organism-based; set-up: dose 3 mg/kg, route oral; conditions: plasma; method in brief: as §1
[40] = Volume of distribution at steady state in dog at 1 mg/kg, iv or 4 mg/kg, po; assay type: ADME, organism-based, Canis lupus familiaris; conditions: in vivo, read-out: Vdss
Method in brief: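 Dogs received 1 mg/kg intravenously in DMSO/PEG400/H₂O (20%-40%-40%) and 4 mg/kg orally as a 1% methylcellulose suspension. Volume of distribution was derived from the plasma concentration data.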

[41] = AUC in rat at 10 mg/kg, po; assay type: ADME, organism-based; set-up: dose 10 mg/kg, route oral; conditions: plasma; method in brief: as §1

Sequence of Voltage-gated inwardly rectifying potassium channel KCNH2 (Q12809 whole entry): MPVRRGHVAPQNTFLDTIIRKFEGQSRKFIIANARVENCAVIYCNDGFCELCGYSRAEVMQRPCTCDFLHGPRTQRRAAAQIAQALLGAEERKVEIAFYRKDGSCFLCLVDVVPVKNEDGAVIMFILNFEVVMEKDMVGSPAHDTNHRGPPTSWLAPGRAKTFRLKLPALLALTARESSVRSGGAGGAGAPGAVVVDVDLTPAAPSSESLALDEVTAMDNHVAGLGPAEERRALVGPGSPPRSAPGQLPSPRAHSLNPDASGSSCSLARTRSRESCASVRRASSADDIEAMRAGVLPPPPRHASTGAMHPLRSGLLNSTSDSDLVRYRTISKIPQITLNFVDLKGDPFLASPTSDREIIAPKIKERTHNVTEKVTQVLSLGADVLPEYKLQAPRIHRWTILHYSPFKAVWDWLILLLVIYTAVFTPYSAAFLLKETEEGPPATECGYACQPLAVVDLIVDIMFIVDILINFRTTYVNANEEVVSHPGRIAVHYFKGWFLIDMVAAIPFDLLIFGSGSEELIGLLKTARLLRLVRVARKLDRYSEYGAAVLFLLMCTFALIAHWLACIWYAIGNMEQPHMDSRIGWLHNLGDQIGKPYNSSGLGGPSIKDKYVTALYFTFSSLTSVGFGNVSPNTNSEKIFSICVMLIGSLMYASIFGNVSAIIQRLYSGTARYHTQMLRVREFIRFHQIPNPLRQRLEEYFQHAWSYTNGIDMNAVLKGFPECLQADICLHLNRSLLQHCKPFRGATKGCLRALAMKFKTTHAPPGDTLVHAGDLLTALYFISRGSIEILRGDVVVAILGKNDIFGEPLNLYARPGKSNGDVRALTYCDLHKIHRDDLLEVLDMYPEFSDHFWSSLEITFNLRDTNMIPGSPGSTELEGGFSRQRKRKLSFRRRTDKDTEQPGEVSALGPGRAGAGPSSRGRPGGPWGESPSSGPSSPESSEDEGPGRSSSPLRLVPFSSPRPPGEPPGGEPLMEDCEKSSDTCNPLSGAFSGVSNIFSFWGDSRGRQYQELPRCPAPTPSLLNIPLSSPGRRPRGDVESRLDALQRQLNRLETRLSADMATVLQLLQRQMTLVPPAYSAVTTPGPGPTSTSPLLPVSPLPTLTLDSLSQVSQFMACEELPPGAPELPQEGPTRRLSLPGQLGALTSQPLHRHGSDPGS
Sequence of Cytochrome P450 2C19 (P33261 whole entry): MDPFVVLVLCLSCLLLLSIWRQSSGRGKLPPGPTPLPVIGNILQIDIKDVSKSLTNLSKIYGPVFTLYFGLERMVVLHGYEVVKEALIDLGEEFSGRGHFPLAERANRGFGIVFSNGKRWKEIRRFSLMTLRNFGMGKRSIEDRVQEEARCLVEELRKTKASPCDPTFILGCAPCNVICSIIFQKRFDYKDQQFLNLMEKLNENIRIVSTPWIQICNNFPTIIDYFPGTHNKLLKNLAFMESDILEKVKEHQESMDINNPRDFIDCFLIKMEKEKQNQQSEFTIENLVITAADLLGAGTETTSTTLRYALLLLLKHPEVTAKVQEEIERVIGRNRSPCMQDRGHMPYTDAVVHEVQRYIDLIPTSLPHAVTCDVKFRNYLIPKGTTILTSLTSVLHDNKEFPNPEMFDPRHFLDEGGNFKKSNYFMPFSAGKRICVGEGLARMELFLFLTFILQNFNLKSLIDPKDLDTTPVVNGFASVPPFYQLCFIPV
Sequence of Cytochrome P450 3A4 (P08684 whole entry): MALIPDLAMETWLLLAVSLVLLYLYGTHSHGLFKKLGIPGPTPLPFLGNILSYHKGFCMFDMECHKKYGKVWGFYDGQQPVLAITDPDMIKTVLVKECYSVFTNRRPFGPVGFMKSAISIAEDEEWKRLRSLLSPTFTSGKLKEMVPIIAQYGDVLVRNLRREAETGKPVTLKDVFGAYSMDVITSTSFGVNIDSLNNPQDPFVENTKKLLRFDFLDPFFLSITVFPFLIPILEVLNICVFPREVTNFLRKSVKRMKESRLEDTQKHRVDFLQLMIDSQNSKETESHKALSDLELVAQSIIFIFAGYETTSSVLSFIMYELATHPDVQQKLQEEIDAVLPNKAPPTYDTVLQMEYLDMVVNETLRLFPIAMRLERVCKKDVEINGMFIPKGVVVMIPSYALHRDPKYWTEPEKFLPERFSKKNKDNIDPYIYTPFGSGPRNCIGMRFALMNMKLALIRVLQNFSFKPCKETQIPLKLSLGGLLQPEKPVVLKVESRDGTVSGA
Sequence of Cytochrome P450 2C9 (P11712 whole entry): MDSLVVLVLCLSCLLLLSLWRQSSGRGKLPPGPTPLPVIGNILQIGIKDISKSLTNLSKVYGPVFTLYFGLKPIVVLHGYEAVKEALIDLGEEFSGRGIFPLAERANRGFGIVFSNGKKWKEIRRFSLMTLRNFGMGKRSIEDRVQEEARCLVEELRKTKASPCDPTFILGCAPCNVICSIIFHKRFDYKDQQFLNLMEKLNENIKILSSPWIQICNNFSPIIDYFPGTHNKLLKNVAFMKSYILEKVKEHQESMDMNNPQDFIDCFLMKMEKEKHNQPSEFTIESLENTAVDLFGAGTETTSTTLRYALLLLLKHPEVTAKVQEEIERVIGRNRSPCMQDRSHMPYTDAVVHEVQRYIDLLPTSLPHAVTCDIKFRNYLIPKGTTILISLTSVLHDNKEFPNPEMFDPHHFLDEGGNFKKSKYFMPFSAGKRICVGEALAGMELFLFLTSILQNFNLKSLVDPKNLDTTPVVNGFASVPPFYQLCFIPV
Sequence of Cytochrome P450 2D6 (P10635 whole entry): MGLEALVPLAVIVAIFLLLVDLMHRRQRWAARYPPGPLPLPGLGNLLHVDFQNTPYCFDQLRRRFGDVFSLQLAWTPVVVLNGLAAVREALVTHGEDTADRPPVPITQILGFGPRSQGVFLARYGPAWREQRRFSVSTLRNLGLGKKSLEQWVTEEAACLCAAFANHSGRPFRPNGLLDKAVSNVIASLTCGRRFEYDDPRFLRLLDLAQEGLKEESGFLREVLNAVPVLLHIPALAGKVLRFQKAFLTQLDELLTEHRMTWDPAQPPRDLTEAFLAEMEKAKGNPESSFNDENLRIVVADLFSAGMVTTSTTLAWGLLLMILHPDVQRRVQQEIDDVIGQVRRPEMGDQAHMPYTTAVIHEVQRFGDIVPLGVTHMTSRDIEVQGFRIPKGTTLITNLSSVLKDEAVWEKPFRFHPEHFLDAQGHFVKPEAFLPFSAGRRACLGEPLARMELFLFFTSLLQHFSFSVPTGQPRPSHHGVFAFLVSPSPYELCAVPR

CN(C(=O)CS(=O)(=O)N(C)C)[C@H]1CCCn2c1nc(C(=O)NCc1ccc(F)cc1)c(O)c2=O
IC95 [1]: 16 nM | clearance [2]: 55 mL/min/kg | Stability [3]: 47 %/hr | Stability [4]: 51 %/hr | Stability [5]: 15 %/hr | bioavailability [6]: 17% | Stability [7]: 46 %/hr | Stability [8]: 24 %/hr | fraction unbound [9]: 0.29 | IC50 [10]: 7 nM | fraction unbound [11]: 0.26 | Stability [12]: 36 %/hr | IC95 [13]: 31 nM | fraction unbound [14]: 0.22

CN(C)S(=O)(=O)N(C)[C@@H]1CCCn2c1nc(C(=O)NCc1ccc(F)cc1)c(O)c2=O
IC95 [1]: 16 nM | IC50 [15]: > 100000 nM | clearance [2]: 1.8 mL/min/kg | bioavailability [16]: 9% | Stability [3]: 81 %/hr | IC50 [17]: > 100000 nM | IC50 [18]: > 25000 nM | Stability [19]: 84 %/hr | bioavailability [6]: 63% | Stability [8]: 46 %/hr | fraction unbound [9]: 0.11 | IC50 [20]: > 100000 nM | IC50 [21]: > 100000 nM | IC50 [22]: > 200000 nM | IC50 [10]: 7 nM | IC50 [23]: > 50000 nM | IC50 [24]: > 200000 nM | IC50 [25]: 20000 nM | IC50 [26]: > 100000 nM | fraction unbound [11]: 0.01 | clearance [27]: 3.8 mL/min/kg | IC95 [13]: 44 nM | bioavailability [28]: 42% | IC50 [29]: > 200000 nM | fraction unbound [30]: 0.14 | clearance [31]: 27 mL/min/kg | fraction unbound [14]: 0.19

CN(C)C(=O)C(=O)N(C)[C@H]1CCCn2c1nc(C(=O)NCc1ccc(F)cc1)c(O)c2=O
IC95 [1]: 33 nM | Vd [32]: 3 L/kg | clearance [2]: 11 mL/min/kg | bioavailability [6]: 47% | clearance [33]: 15 mL/min/kg | half-life [34]: 14 h | bioavailability [35]: 39% | Cmax [36]: 2500 nM | fraction unbound [9]: 0.34 | Cmax [37]: 2000 nM | half-life [38]: 1.7 h | IC50 [10]: 12 nM | AUC [39]: 2.5 µM·h | fraction unbound [11]: 0.16 | Vd [40]: 1.2 L/kg | IC95 [13]: 43 nM | AUC [41]: 3.8 µM·h | fraction unbound [14]: 0.37
